Bioassay records from PubChem.
RGS4 act: RGS4 potentiators or activators, primary screen, cell-based, HEK293 M3R inducible RGS4, calcium flux; B-score at 10 µM; carbachol calcium flux Fluo4; stronger effect = lower value; hit rate 0.92% among 310,000;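 active = B-score of the integrated calcium signal more than 4 SD below the library mean, with starting fluorescence not abnormally high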;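 also: negative B-score means reduced calcium response which marks RGS4 activation or potentiation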
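Assay system: HEK293 FlpIn-TREx cells, stable M3R, doxycycline-inducible RGS4 / Probe or stimulus: carbachol, ECmax concentration / Times: overnight RGS4 induction, 30 min dye load 37 °C, 20 min compound RT / Signal: kinetic calcium fluorescence imaging with Fluo4-AM dye, 2 µM / Measure: Agonist-evoked peak-minus-minimum fluorescence over baseline, integrated ratio, B score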
RGS4 block: RGS4 inhibitors, primary screen, cell-based, HEK293 M3R inducible RGS4, calcium flux; Regulator of G-protein signaling 4 (Homo sapiens), P49798; hit rate 0.45% among 310,000; Fluo-4 calcium flux; stronger effect = higher value; triggered by carbachol at its EC20; B-score at 10 µM; AID 463165, 2010;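 active = B-score, a plate-corrected calcium signal, over three deviations above library mean, with baseline fluorescence within five deviations of library mean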;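 also: RGS4 expression induced by doxycycline in cells with stable M3 receptor; B-score is computed from the integrated fluorescence ratio over baseline after carbachol; higher B-score means a larger calcium signal and so more RGS4 inhibition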
Target sequence (P49798 whole entry, looked up): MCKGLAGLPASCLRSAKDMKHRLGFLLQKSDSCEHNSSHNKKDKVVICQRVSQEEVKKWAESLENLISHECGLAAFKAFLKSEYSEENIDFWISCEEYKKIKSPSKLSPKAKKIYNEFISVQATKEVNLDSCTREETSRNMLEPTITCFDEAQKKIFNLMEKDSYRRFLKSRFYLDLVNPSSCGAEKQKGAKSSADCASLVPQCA
MrgX1 antagonist: antagonists of human MrgX1 receptor, primary screen, HEK293 cells, Fluo-4 calcium flux; Mas-related G-protein coupled receptor member X1 (Homo sapiens), Q96LB2; BAM8-22 antagonism; stronger effect = lower value; B-score at 10 µM; hit rate 1.3% among 310,000; AID 588676, 2011;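 active = calcium-response B-score plate-corrected more than 3 library SD below zero, starting fluorescence within 5 deviations, no agonist response on first addition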;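 also: peak minus trough fluorescence over baseline after final BAM8-22 challenge near maximal dose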
Target sequence (Q96LB2 whole entry, looked up): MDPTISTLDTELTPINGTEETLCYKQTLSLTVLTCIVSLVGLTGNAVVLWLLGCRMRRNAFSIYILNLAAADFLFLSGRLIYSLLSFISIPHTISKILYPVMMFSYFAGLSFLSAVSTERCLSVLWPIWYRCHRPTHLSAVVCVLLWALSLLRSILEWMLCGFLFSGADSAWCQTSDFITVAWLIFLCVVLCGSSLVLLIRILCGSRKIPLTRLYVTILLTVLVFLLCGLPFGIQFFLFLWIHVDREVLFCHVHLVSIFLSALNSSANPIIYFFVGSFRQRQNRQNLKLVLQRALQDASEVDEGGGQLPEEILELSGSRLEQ
MrgX1 allo act: positive allosteric modulators of MrgX1, primary screen, HEK293 cells, Fluo-4 calcium flux; Mas-related G-protein coupled receptor member X1 (Homo sapiens), Q96LB2; FDSS; stronger effect = higher value; B-score at 10 µM; hit rate 0.63% among 310,000; AID 588675, 2011;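 active = plate-corrected calcium response at least 3 library SD above typical, normal starting fluorescence, not activating the receptor alone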;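 also: compound read alongside a low EC10 to EC30 dose of BAM8-22 agonist; peak minus trough fluorescence over baseline measured at the second addition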
MrgX1 agonist: agonists of human MrgX1 receptor, primary screen, HEK293 cells, Fluo-4 calcium flux | Mas-related G-protein coupled receptor member X1 (Homo sapiens), Q96LB2 | Fluo-4 calcium fluorescence, agonist mode; stronger effect = higher value | B-score at 10 µM | hit rate 0.44% among 310,000 | AID 588627, 2011;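 active = calcium response B-score plate-corrected fluorescence ratio at least 3 library SD, with starting fluorescence B-score inside 5 SD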
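Material: MrgX1-expressing HEK293 cells / Dosing: compound as first of three additions / Incubation: overnight seeding, then 1 h dark dye loading / Signal: Fluo-4 NW calcium fluorescence / Evaluation: B-scored fluorescence response ratio / Benchmarks: positive and negative control wells on each plate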
RGS4 block valid: enhanced carbachol calcium response, M3R/RGS4 cells, RGS4 inhibitor project, cell-based, validation screen, HEK293 M3R/RGS4, calcium flux; shares compounds with RGS4 block; carbachol calcium Fluo-4 fluorescence; carbachol added at its EC20; 0 = buffer wells, 100 = carbachol control; hit rate 65% among 1,700; calcium response, % at 10 µM;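 active = duplicate-averaged calcium response above the buffer-only control mean plus 5 SD of those controls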;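 also: integrated fluorescence ratio F max minus min over baseline F0; higher response in RGS4-induced cells means RGS4 inhibition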
RGS4 uninduced: carbachol calcium response in non-induced M3R cells, confirmation, counter-screen for RGS4 inhibitor project, cell-based, HEK293 M3R; shares compounds with RGS4 block; carbachol calcium Fluo-4; submaximal (EC20) carbachol stimulus; buffer wells 0%, carbachol control wells 100%; activity (percent), % at 10 µM; hit rate 20% among 1,900; AID 493000, 2010; call rule not given here;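 also: RGS4 induction absent so cells express M3R without RGS4; higher means more calcium signal and flags a non-specific hit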
M3R basal Ca ctr: second counter-screen for RGS4 inhibitors: non-induced cells without carbachol; shares compounds with RGS4 block; HEK293 M3R/RGS4 non-induced, Fluo-4 calcium, no carbachol; normalised: buffer wells 0%, carbachol wells 100%; calcium response (agonist-mode artifact), % at 10 µM; hit rate 22% among 1,900; AID 493001;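 active = duplicate-averaged calcium rise in uninduced cells above buffer wells' mean plus 5 SD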
* hit, by the source's call. Only some compounds are listed: those with a hit (about 3.5% of all), similar ones and a draw of the others.

Screening CCOC(=O)Nc1nc(C)c(C(=O)c2ccc(Cl)cc2)s1 returned RGS4 act inactive, RGS4 block inactive, MrgX1 antagonist inactive, MrgX1 allo act inactive and MrgX1 agonist inactive.
Screening O=C1Cc2ccccc2C(=O)N1c1ccccc1 returned RGS4 act inactive, RGS4 block 5.6*, MrgX1 antagonist inactive, MrgX1 allo act inactive, MrgX1 agonist inactive, RGS4 block valid 5.0%*, RGS4 uninduced inactive and M3R basal Ca ctr inactive.
`COc1cccc(C(=O)C2CCCN(C/C=C/c3ccccc3OC)C2)c1` (stereo not given) gave RGS4 act inactive, RGS4 block inactive, MrgX1 antagonist inactive, MrgX1 allo act inactive and MrgX1 agonist inactive.
`Cc1c(/C=N/NC(=O)CNc2ccccc2)c2ccccn2c1C(=O)c1ccccc1` gave RGS4 act inactive, RGS4 block inactive, MrgX1 antagonist inactive, MrgX1 allo act inactive, MrgX1 agonist inactive, RGS4 block valid inactive, RGS4 uninduced inactive and M3R basal Ca ctr 16%*.
For CCCCOC(=O)c1ccc(NC(=O)C(=O)NCCN(C)C)cc1 the results were RGS4 act inactive, RGS4 block inactive, MrgX1 antagonist inactive, MrgX1 allo act inactive and MrgX1 agonist inactive.
CCCCCCc1ccc(-c2ncc(N)cn2)cc1 was read as RGS4 act inactive, RGS4 block 6.7*, MrgX1 antagonist inactive, MrgX1 allo act inactive, MrgX1 agonist inactive, RGS4 block valid 29%*, RGS4 uninduced 61%* and M3R basal Ca ctr inactive.
`Cc1occc1C(=O)Nc1cccc([N+](=O)[O-])c1C` gave RGS4 act inactive, RGS4 block inactive, MrgX1 antagonist inactive, MrgX1 allo act inactive and MrgX1 agonist inactive.
N#Cc1c(N)nc(SCc2ccccn2)c(C#N)c1-c1cccs1 was read as RGS4 act inactive, RGS4 block 4.7*, MrgX1 antagonist inactive, MrgX1 allo act inactive, MrgX1 agonist inactive, RGS4 block valid 9.0%*, RGS4 uninduced 42%* and M3R basal Ca ctr inactive.
`Cc1cc(NC(=O)c2c(Cl)c(C)nn2C)no1` gave RGS4 act inactive, RGS4 block inactive, MrgX1 antagonist inactive, MrgX1 allo act inactive and MrgX1 agonist inactive.
For CC(=O)CC1(O)C(=O)Nc2ccccc21 (stereo not given) the results were RGS4 act inactive, RGS4 block inactive, MrgX1 antagonist inactive, MrgX1 allo act inactive and MrgX1 agonist inactive.
`CCN(C(=O)c1cccc(Br)c1)C1CCS(=O)(=O)C1` (stereo not given) gave RGS4 act inactive, RGS4 block inactive, MrgX1 antagonist inactive, MrgX1 allo act inactive and MrgX1 agonist inactive.
O=C(COc1ccccc1)Nc1nnc(S(=O)(=O)N2CCCCCC2)s1 was read as RGS4 act inactive, RGS4 block inactive, MrgX1 antagonist inactive, MrgX1 allo act inactive and MrgX1 agonist inactive.
For Cc1c(Cl)cccc1NC(=O)N1CCN(C(=O)c2ccco2)CC1 the results were RGS4 act inactive, RGS4 block inactive, MrgX1 antagonist inactive, MrgX1 allo act inactive and MrgX1 agonist inactive.
For Cc1sc(C(C2C(=O)CC(C)(C)CC2=O)C2C(=O)CC(C)(C)CC2=O)cc1[N+](=O)[O-] the results were RGS4 act inactive, RGS4 block 24*, MrgX1 antagonist inactive, MrgX1 allo act inactive, MrgX1 agonist inactive, RGS4 block valid 90%*, RGS4 uninduced 50%* and M3R basal Ca ctr 62%*.
For O=C(CN1C(=O)C2C3CC(C(Br)C3Br)C2C1=O)N1CCOCC1 (stereo not given) the results were RGS4 act inactive, RGS4 block inactive, MrgX1 antagonist inactive, MrgX1 allo act inactive and MrgX1 agonist inactive.
`Cc1[nH]c2ccccc2c1C(=O)CN1C(=O)NC(C)(c2ccc(Cl)cc2Cl)C1=O` (stereo not given) gave RGS4 act inactive, RGS4 block 10*, MrgX1 antagonist inactive, MrgX1 allo act inactive, MrgX1 agonist inactive, RGS4 block valid 30%*, RGS4 uninduced inactive and M3R basal Ca ctr 56%*.
`Cc1cc(Nc2ccccc2)n2nc(C)c(-c3ccccc3)c2n1` gave RGS4 act inactive, RGS4 block inactive, MrgX1 antagonist inactive, MrgX1 allo act inactive, MrgX1 agonist inactive, RGS4 block valid inactive, RGS4 uninduced inactive and M3R basal Ca ctr inactive.
Screening Cc1cc(Cl)ccc1OCC(=O)NNC(=O)c1ccco1 returned RGS4 act inactive, RGS4 block inactive, MrgX1 antagonist inactive, MrgX1 allo act inactive, MrgX1 agonist inactive, RGS4 uninduced inactive and M3R basal Ca ctr inactive.
For CSc1n[nH]c2nc3c(c(=O)n12)C1(CCCCC1)Cc1ccccc1-3 the results were RGS4 act inactive, RGS4 block 4.7*, MrgX1 antagonist inactive, MrgX1 allo act inactive, MrgX1 agonist inactive, RGS4 block valid 12%*, RGS4 uninduced inactive and M3R basal Ca ctr inactive.
Screening COc1ccc(NC(=O)/C(C#N)=C/c2ccc(Sc3nncn3C)c([N+](=O)[O-])c2)cc1 returned RGS4 act inactive, RGS4 block 6.8*, MrgX1 antagonist inactive, MrgX1 allo act inactive, MrgX1 agonist inactive, RGS4 block valid 18%*, RGS4 uninduced inactive and M3R basal Ca ctr inactive.
Screening CCN1C(=O)N[C@@H](c2ccco2)C(C(=O)OC)=C1C returned RGS4 act inactive, RGS4 block inactive, MrgX1 antagonist inactive, MrgX1 allo act inactive and MrgX1 agonist inactive.
Screening COCCn1c(Cc2ccccc2)nnc1SCC(=O)Nc1oc(C)c2c(C)n[nH]c(=O)c12 returned RGS4 act inactive, RGS4 block inactive, MrgX1 antagonist inactive, MrgX1 allo act inactive and MrgX1 agonist inactive.
